Results on 15 compounds are retold here after ChEMBL document CHEMBL1821567, “Synthesis and glycosidase inhibitory profiles of functionalised morpholines and oxazepanes” (Bioorg Med Chem, 2011).

Active and inactive are the calls of the source. The rule behind the calls is not given here.

The target in assay [1] is T1, Beta-galactosidase/Glucosylceramidase (Bos taurus, UniProt Q58D55+Q2KHZ8).
T1 sequence (Q58D55 whole entry): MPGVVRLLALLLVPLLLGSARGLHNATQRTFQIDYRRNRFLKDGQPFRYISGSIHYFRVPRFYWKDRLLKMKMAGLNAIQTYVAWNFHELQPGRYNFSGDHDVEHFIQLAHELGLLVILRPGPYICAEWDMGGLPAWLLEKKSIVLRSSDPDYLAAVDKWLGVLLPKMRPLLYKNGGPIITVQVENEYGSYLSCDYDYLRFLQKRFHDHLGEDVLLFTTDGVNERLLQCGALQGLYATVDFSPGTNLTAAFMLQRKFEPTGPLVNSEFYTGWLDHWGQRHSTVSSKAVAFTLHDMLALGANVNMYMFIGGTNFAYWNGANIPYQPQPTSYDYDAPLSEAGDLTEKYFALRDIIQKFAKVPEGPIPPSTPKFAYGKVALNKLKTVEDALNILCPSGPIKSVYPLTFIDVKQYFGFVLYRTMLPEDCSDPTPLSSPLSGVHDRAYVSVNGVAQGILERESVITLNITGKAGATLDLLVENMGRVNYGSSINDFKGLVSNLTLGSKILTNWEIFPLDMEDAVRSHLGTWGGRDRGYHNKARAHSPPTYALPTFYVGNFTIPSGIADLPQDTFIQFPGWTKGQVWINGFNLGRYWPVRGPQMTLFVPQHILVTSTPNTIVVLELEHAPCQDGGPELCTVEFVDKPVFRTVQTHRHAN
T1 sequence (Q2KHZ8 whole entry): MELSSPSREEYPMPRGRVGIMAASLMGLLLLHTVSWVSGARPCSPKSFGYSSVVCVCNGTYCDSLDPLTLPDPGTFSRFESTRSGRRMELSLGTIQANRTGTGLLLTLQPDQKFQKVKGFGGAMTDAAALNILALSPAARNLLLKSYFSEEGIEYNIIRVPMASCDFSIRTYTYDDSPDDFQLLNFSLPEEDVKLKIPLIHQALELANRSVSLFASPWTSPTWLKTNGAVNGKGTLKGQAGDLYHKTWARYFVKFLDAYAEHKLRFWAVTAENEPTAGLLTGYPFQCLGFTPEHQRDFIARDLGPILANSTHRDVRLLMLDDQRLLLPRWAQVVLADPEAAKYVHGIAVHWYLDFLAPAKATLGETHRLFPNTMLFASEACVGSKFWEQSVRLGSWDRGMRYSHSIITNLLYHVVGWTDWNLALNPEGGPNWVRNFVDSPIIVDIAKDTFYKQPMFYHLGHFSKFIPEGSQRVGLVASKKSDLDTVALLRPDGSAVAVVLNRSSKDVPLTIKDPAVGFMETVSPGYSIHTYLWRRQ
Nature of the assay: Inhibition of bovine liver beta-glucosidase/beta-galatosidase.

Another assay relates to Saccharomyces cerevisiae. Put plainly: Inhibition of Saccharomyces cerevisiae alpha-D-glucosidase at 1 mg/ml after 10 to 20 mins. In outline:
(§1)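 Enzyme was pre-incubated with test solution at 1 mg/ml, or dH2O for controls, for 10–20 min at 27 °C. Substrate was added and incubation continued for the same time at 27 °C. The reaction was stopped with glycine solution and read at 405 nm. Each sample and control ran in three wells at the enzyme's optimal pH. Values are % inhibition.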

The test system of assay [2] is Geobacillus stearothermophilus. Nature of the assay: Inhibition of Bacillus stearothermophilus alpha-D-glucosidase at 1 mg/ml after 10 to 20 mins. In a few lines:
as §1

The next assay concerns Oryza sativa. Put plainly: Inhibition of rice alpha-D-glucosidase at 1 mg/ml after 10 to 20 mins. In outline:
as §1

The subject of the next assay is Prunus. Nature of the assay: Inhibition of almond beta-D-glucosidase at 1 mg/ml after 10 to 20 mins. In outline:
as §1

In the next assay the test system is Canavalia ensiformis. Put plainly: Inhibition of jack bean alpha-D-mannosidase at 1 mg/ml after 10 to 20 mins. In outline:
as §1

A further assay has as its system Cellulomonas fimi. Put plainly: Inhibition of Cellulomonas fimi beta-D-mannosidase at 1 mg/ml after 10 to 20 mins. In outline:
as §1

For a further assay, the species on record is Bos taurus. Nature of the assay: Inhibition of bovine kidney N-acetyl-beta-D-glucosaminidase at 1 mg/ml after 10 to 20 mins. In a few lines: as §1
The target of assay [3] is Alpha-galactosidase (Coffea arabica) (UniProt Q42656). Put plainly: Inhibition of green coffee beans alpha-D-galactosidase at 1 mg/ml after 10 to 20 mins. In a few lines: as §1
Assay [4] concerns the target T2, Beta-galactosidase (Bos taurus) (UniProt Q58D55).
T2 sequence (whole entry): T1 sequence (Q58D55 whole entry)
Put plainly: Inhibition of bovine kidney beta-D-galactosidase at 1 mg/ml after 10 to 20 mins. In outline: as §1

The subject of the next assay is Penicillium decumbens. Put plainly: Inhibition of Penicillium decumbens naringinase at 1 mg/ml after 10 to 20 mins. In a few lines:
as §1

A further assay has as its target T3, Beta-galactosidase (Bos taurus, UniProt Q58D55).
T3 sequence (Q58D55 whole entry): T1 sequence (Q58D55 whole entry)
Nature of the assay: Inhibition of bovine kidney beta-D-galactosidase after 10 to 20 mins. In outline:
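Bovine kidney β-D-galactosidase was pre-incubated with test solution, or dH2O for controls, for 10–20 min at 27 °C. Substrate was added for a further 10–20 min at 27 °C, then glycine solution, and absorbance at 405 nm. Wells were run in triplicate. Ki and inhibition mode came from Lineweaver–Burk double-reciprocal slopes.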

Assay [5] can be described thus: Inhibition of lysosomal alpha-glucosidase.
The nature of assay [6]: Inhibition of lysosomal beta-glucosidase. To be noted: concentration not given here. In a few lines: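 Enzyme and test solution (or water for controls) were pre-incubated at 27 °C for 10–20 min. Substrate was then added and incubated at 27 °C for 10–20 min. The reaction was stopped with glycine solution and absorbance read at 405 nm. Wells were in triplicate with triplicate controls. Results are % inhibition at 1 mg/ml at optimal pH.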

Assay [7] is described as follows: Inhibition of lysosomal alpha-glucosidase.
Assay [8] deals with T4, Lysosomal acid glucosylceramidase (Homo sapiens, UniProt P04062).
T4 sequence (P04062 whole entry): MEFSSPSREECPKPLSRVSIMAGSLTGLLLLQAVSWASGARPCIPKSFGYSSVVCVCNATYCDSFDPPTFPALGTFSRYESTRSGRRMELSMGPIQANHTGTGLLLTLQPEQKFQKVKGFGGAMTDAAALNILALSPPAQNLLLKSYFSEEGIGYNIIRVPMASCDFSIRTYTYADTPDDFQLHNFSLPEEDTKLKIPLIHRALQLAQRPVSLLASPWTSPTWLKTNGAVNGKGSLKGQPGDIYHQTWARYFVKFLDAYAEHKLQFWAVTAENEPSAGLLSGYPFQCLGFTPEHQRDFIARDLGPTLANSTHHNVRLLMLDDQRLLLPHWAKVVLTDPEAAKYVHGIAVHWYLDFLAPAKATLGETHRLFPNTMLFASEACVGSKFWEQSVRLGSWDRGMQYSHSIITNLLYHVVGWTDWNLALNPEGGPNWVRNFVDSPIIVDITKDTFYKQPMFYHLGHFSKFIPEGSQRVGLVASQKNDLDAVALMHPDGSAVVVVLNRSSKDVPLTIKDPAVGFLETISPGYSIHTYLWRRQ
Nature of the assay: Uncompetitive inhibition of human beta-glucosidase by Michaelis-Menten kinetics analysis.

The nature of assay [9]: Inhibition of alpha-glucosidase.

Alpha-galactosidase (Coffea arabica), sequence (Q42656 16-378 limits assumed): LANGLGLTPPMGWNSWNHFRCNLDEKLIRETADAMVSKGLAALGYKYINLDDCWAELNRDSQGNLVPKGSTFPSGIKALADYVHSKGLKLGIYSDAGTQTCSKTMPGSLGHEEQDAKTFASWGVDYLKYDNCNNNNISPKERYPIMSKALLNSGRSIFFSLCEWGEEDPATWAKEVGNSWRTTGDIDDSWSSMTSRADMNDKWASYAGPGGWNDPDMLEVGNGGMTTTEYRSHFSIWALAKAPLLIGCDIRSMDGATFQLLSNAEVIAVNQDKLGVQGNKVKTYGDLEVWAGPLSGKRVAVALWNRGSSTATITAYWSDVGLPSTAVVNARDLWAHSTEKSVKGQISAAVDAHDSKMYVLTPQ

Regarding `O[C@@H]1[C@@H](O)[C@H](O)[C@@]2(O)CO[C@H]1N2C(=S)Nc1ccccc1`, in assay [1], the Ki turned out to be 2.5 µM.

In the case of `CCCN1C[C@@H](CO)O[C@H](OC)C1`, the inhibition in the assay on Saccharomyces cerevisiae was 8%; in assay [2] it was 9%; in assay [4] it was 54%; in the assay on Penicillium decumbens, 9%. In addition, the inhibition entry (with Oryza sativa; with Prunus; in the assay with Canavalia ensiformis; in the assay on Cellulomonas fimi; in the assay filed under Bos taurus; in [3]) was “inactive” in each case. On Beta-galactosidase, the IC50 was 75.5 µM.

For the compound `O[C@H]1[C@H](O)[C@@H](O)CN2CC[C@H](O)[C@H]12` [CASTANOSPERMINE], the Ki in assay [5] and in assay [7] was 0.1 µM in each case. Also, the inhibition in [5] (concentration not given here) is 100%; in assay [6], 96%.

Regarding `CO[C@@H]1CN(O)C[C@@H](CO)O1`, the inhibition in the assay on Saccharomyces cerevisiae was determined as 58%; in the assay on Oryza sativa it was 29%; in the assay filed under Bos taurus, 72%; in assay [4], 82%. For the same compound, the inhibition result (in assay [2]; in the assay on Prunus; with Canavalia ensiformis; in the assay with Cellulomonas fimi; in assay [3]; in the assay with Penicillium decumbens) was “inactive” throughout. The compound also had an IC50 against Beta-galactosidase of 30.6 µM. In addition, the Ki at Beta-galactosidase is 20.2 µM.

In assay [1], `O=C(Nc1ccccc1)N1[C@@H]2OC[C@]1(O)[C@@H](O)[C@H](O)[C@H]2O` registered a Ki of 30 µM.

Regarding `OCCC(O)CN1CCOCC1` (centres undefined), the Ki in assay [8] amounted to 640 µM.

Consider `OCCN1CCOCC1`, for which the Ki in [8] worked out at 620 µM.

Consider `CCCCN1C[C@@H](CO)O[C@H](OC)C1`, for which the inhibition result (in the assay with Saccharomyces cerevisiae; in assay [2]; with Oryza sativa; in the assay on Prunus; with Canavalia ensiformis; with Cellulomonas fimi) was “inactive” in each case. The inhibition result in [3] was “inactive”. The inhibition in the assay listed under Bos taurus is 8%; in assay [4] it was 45%; with Penicillium decumbens, 7%. At Beta-galactosidase, this compound returned an IC50 of 70.3 µM.

Turning to `O[C@@H]1[C@H](O)[C@H](O)[C@@]2(O)CO[C@H]1N2C(=S)Nc1ccccc1`, in [1], the Ki is 750 µM.

As to `O=C(Nc1ccccc1)N1[C@@H]2OC[C@]1(O)[C@@H](O)[C@@H](O)[C@H]2O`, the Ki in [1] worked out at 68 µM.

`CCCCCCCCN1C[C@@H](CO)O[C@H](OC)C1`: the inhibition entry (with Saccharomyces cerevisiae; in [2]; with Oryza sativa; in the assay with Prunus; in the assay on Canavalia ensiformis; in the assay listed under Bos taurus) was “inactive” throughout. The inhibition result (in [3]; in the assay on Penicillium decumbens) was “inactive” each time. Further, the inhibition was 6% in the assay with Cellulomonas fimi and 51% in assay [4]. For the same compound, the IC50 on Beta-galactosidase amounted to 55.1 µM.

Turning to `CO[C@@H]1CN(C)C[C@@H](CO)O1`, the inhibition was 24% with Saccharomyces cerevisiae and 48% in assay [4]. Also, the inhibition result (in assay [2]; in the assay with Oryza sativa; with Prunus; with Canavalia ensiformis; with Cellulomonas fimi; in the assay listed under Bos taurus) was “inactive” each time. For the same compound, the inhibition entry (in assay [3]; with Penicillium decumbens) was “inactive” throughout. The compound further had a half-maximal inhibitory concentration (IC50) at Beta-galactosidase of 88.6 µM. For the same compound, affinity on Beta-galactosidase was put at a Ki of 126 µM.

With `CO[C@@H]1CN(C[C@H]2O[C@H](OC)[C@H](O)[C@@H](O)[C@@H]2O)C[C@@H](CO)O1`, the inhibition with Saccharomyces cerevisiae stood at 77%; in [2], 66%; with Prunus, 28%; in the assay on Cellulomonas fimi it was 33%; in the assay filed under Bos taurus it was 11%; in assay [3], 31%. Also, the inhibition is 50% in assay [4] and 11% with Penicillium decumbens. The inhibition result in the assay on Oryza sativa and in the assay on Canavalia ensiformis was “inactive” each time.

In assay [9], `OC[C@H]1CNC[C@@H](O)[C@@H]1O` yielded an INH of 86 µM.

Compound `O[C@@H]1[C@@H](O)[C@H](O)[C@@]2(O)CO[C@H]1N2` yielded a Ki in assay [1] of 45 µM.
